The list is not random: actives were taken first. Their share in the collection is about 9.6%.
BaF3 parental – counter-screen for JAK2V617F inhibitors: parental Ba/F3 viability inhibitors. 220,000 compounds, 1.1% hits. CellTiter-Glo ATP luminescence. inhibition, % at 5.6 µM;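 active = inhibition above a per-campaign cutoff, the mean inhibition of all tested compounds plus 3 SD, cut at about 27% in these data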;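 note: 0% = DMSO wells and 100% = JAK Inhibitor I control wells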
Ba/F3 V617F tox – lowers viability of Ba/F3 cells expressing EpoR and JAK2V617F; 220,000 compounds, 1.1% hits; AID 1446; ATP luminescence; inhibition, % at 5.6 µM;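 active = inhibition above the campaign mean plus 3 SD over all tested compounds, cut at about 24% in these data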;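 note: cytokine-independent growth of Ba/F3 cells driven by EpoR plus mutant JAK2; 0% = DMSO-treated cells and 100% = JAK inhibitor I control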
L major viab – reduces viability of Leishmania major promastigotes. resazurin fluorescence viability. inhibition, % at 10 µM. 200,000 compounds, 9% hits. AID 1063; in the data active = inhibition above about 50%;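 note: promastigotes grown with compound for 44 hours at 28 °C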
bCat nuc transl – alters nuclear translocation of beta-catenin in HeLa cells. nuclear translocation activity, % at 5 µM. 190,000 compounds, 0.3% hits. AID 1665. immunofluorescence imaging;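 active = nuclear translocation activity above 50% at 5 µM, with a well cell count of 50 or more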;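 note: per-cell ratio of nuclear to cytoplasmic median beta-catenin stain intensity; plate controls were DMSO negative control for no effect and GSK-3 inhibitor IX positive control for full effect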
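Test system: human HeLa cells, native beta-catenin. Compound dosing: 5 µM primary single dose, 0.1% DMSO, 0.02–20 µM confirmation series. Incubation: compound exposure 24 h at 37°C. Detection: beta-catenin immunostaining with DAPI counterstain, 20x imaging, 6 fields/well. Read-out basis: Nuclear/cytoplasmic beta-catenin signal ratio, % activation.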
MT stabilizer – microtubule stabilization, imaging screen; 200,000 compounds, 0.83% hits; AID 2205; % tubulin-high responders, % at 10 µM; HeLa tubulin immunostaining HCS, 24 h; share of cells brighter than vehicle mean+2SD;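 active = plate Z-score above 3 for both tubulin-high and condensed-nucleus cell shares, with cell loss under 80%, at 10 µM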;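 note: anti alpha tubulin signal scored within the nucleus-defined area of each cell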
APP 5UTR inh – APP translation inhibition; inhibition, % at 2 µM; SH-SY5Y APP 5'UTR-luciferase reporter, luminescence; 190,000 compounds, 0.82% hits;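 active = inhibition above a set limit, derived from the sample mean plus 3 SD, cut at about 45% in these data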
Active calls of the source: *; . = no result shown.

SMILES	BaF3 parental	Ba/F3 V617F tox	L major viab	bCat nuc transl	MT stabilizer	APP 5UTR inh
COc1ccc2c(c1)c1ccc3c(c1n2C)C(=O)C=CC3=O	34.8*	57.6*	.	1.7	.	.
COc1cc2c3c(c1)C1(C(=O)N3C(C)(C)C=C2C)C(C#N)=C(N)Oc2cc(O)ccc21 (centres undefined)	8.0	6.0	67.3*	-1.5	2.7	12.6
FC(F)(F)c1nnc2c(Sc3ccccc3)nc3ccccc3n12	-1.0	-3.8	1.6	-3.7	0.7	-16.5
CC1CC(C)CN(C(=O)/C(=C\c2ccccc2)c2ccccc2)C1 (centres undefined)	5.2	0.2	95.9*	0.4	1.6	-7.2
O=C(N=Nc1c(O)[nH]c2ccc([N+](=O)[O-])cc12)c1ccccc1[N+](=O)[O-]	-2.7	1.9	.	0.1	.	.
COc1ccc(NC(=O)c2cccnc2Nc2ccc(OC)cc2)cc1	8.6	6.6	76.0*	-0.3	2.0	7.8
COC(=O)CC1C(=O)NCCN1C(=O)CSc1nnnn1-c1ccc(Cl)cc1 (centres undefined)	3.9	4.2	2.2	-2.3	2.5	-10.2
Cc1ccc(O)c(NC(=O)c2cccc(NC(=O)c3ccco3)c2)c1	6.0	-0.1	98.3*	-1.9	1.1	-1.6
O=C(CCS(=O)(=O)c1ccccc1)Nc1cccc2c1C(=O)NC2=O	8.5	2.0	-1.0	-1.0	4.5	9.4
CCCn1c2ccc(/C(C)=N\O)cc2c2cc(/C(C)=N/O)ccc21	6.3	0.6	59.4*	-1.3	2.6	12.7
O=C(CN1CCCc2ccccc21)NCCc1ccc(Cl)cc1	3.2	-0.6	3.9	-0.5	1.0	-10.7
Cn1c(OCc2ccc3c(c2)OCO3)nc2c1c(=O)n(Cc1cccc(Cl)c1)c(=O)n2C	-0.3	-2.0	1.1	.	4.4	3.9
C=CCN1C(c2ccc(Br)cc2)=CS/C1=C(/C#N)c1nnc(N2CCOCC2)n1-c1ccccc1	1.3	-5.2	56.2*	-0.6	2.0	-6.5
Cc1ccc(C(C)C)c(OCc2ccc(C(=O)N/N=C/c3cccc(O)c3O)cc2)c1	89.9*	96.8*	100.1*	1.4	6.0	79.7*
N=C1/C(=C\c2ccc(OCc3ccccc3)cc2)C(=O)N=C2SC(N3CCCC3)=NN12	-3.8	-0.5	-3.8	-3.2	2.3	-6.5
O=S(=O)(Nc1ncccn1)c1ccc(NC(=S)NCc2cccnc2)cc1	7.6	0.6	-6.5	-0.6	2.8	6.9
O=c1ccc(NS(=O)(=O)c2ccccc2Cl)cn1Cc1ccc(Cl)c(Cl)c1	7.4	0.3	-4.1	-0.7	2.5	-10.8
COc1ccc(/C=C/C(=O)c2ccc3c4c(cccc24)CC3)cc1OC	-0.3	-6.9	59.6*	4.6	4.3	-13.8
Cc1csc(NC(=O)c2cccn2C)n1	1.5	2.5	-0.4	0.2	2.4	-90.4
Cc1nc2ccccc2c(=O)n1/N=C/c1ccc(O)cc1O	3.7	1.2	-2.3	1.3	3.5	-18.1
O=C(Cn1cnc2cc([N+](=O)[O-])ccc2c1=O)NCCc1ccc(Cl)cc1	1.1	-1.1	64.4*	0.3	5.2	-11.4
CN1CCN(C(=O)c2ccc(CN(c3ccccc3)S(=O)(=O)c3ccccc3)cc2)CC1	6.8	1.3	3.1	1.1	2.5	0.4
CCOC(=O)c1ccc(NC(=O)N2CCN(CCc3ccccc3)CC2)cc1	0.9	-5.6	63.8*	-1.3	2.8	-0.3
O=C(Nc1ccc(F)c([N+](=O)[O-])c1)c1ccc2c(c1)OCCO2	7.0	-2.7	-0.7	0.0	1.5	-56.5
C=CCNc1nc(-c2ccccc2)c(C(=O)OCC)cc1C#N	1.9	1.1	1.4	0.7	33.2*	4.4
CCOC(=O)C(NC(C)=O)(Nc1ccc(S(=O)(=O)Nc2ccncn2)cc1)C(F)(F)F (centres undefined)	2.0	-4.3	-9.6	-2.2	3.1	3.4
COc1ccc(NC(=O)c2cc(S(=O)(=O)N(Cc3ccccc3)c3ccccc3)ccc2Cl)cn1	5.3	-1.5	93.8*	.	2.6	-3.5
Clc1ccccc1OCCN1CCCCC1	3.8	-1.9	88.3*	-0.6	5.0	4.4
OCCNCC12CC3CC(CC(C3)C1)C2	4.0	-2.5	25.1	-0.5	1.2	3.5
O=S(=O)(c1cnccc1N1CCN(/N=C/c2ccccc2)CC1)N1CCCCC1	1.4	-3.7	50.4*	-1.9	2.2	-8.5

Screening results as filed in PubChem.
